Assay results published in ChEMBL document CHEMBL1806366, “Synthesis and structure-activity relationship of new 1,5-dialkyl-1,5-benzodiazepines as cholecystokinin-2 receptor antagonists” (Bioorg Med Chem, 2011).
≈ marks a conversion by molar mass, not a printed value. Calls of active or inactive are those of the source. No cut-off for these calls is given here.

How the values were obtained:
[1] = Displacement of [3H]CCK8 from guinea pig brain CCK2 receptor by liquid scintillation counting; design: species or system Cavia porcellus
How it was run: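 Guinea pig brain membranes incubated at 25 °C with [³H]-CCK8s at 0.2 nM; nonspecific binding defined with L-365,260. Bound and free ligand separated by filtration over GF/C filters, then counted by liquid scintillation. Ki calculated using Bmax and KD from separate saturation binding isotherms.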

Mus musculus [2] = assay: Anxiolytic activity in po dosed mouse measured after 60 mins post dose by black/white box test; assay type: functional
How it was run: (§1)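 Mice dosed orally 60 min before testing, then placed in the centre of the illuminated white compartment of a two-part black/white box. Time spent exploring the white and black sides recorded; longer time in the white side read as anxiolytic effect. Model used for both potency and duration of action.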

[3] = target: T1, Cholecystokinin receptor type A (Rattus norvegicus, UniProt P30551); assay: Displacement of [3H]CCK8 from rat pancreas CCK1 receptor at by liquid scintillation counting
T1 sequence (P30551 whole entry): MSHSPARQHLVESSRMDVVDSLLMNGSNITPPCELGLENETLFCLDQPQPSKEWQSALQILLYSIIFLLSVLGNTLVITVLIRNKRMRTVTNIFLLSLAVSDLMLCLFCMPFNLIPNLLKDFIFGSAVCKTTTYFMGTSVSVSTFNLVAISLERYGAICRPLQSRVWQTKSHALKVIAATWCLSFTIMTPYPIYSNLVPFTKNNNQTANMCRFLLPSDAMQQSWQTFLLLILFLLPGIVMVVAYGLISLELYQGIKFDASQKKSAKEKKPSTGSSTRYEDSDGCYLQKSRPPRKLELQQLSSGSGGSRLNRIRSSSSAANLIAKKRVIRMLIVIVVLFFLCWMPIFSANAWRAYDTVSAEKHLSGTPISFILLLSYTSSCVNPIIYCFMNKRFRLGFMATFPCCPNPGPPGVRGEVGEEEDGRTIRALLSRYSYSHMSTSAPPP
How it was run: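 Rat pancreas membranes incubated at 37 °C with [³H]-CCK8s at 0.2 nM; nonspecific binding defined with L-364,718. Bound and free ligand separated by filtration over GF/C filters, then counted by liquid scintillation. Ki calculated using Bmax and KD from separate saturation binding isotherms.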

[4] = Selectivity ratio of pKi for guinea pig brain CCK2 receptor to pKi for rat pancreas CCK1
How it was run: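 Radioligand displacement binding to guinea pig brain membranes (CCK2, incubated at 25 °C) and rat pancreas membranes (CCK1, incubated at 37 °C) with 0.2 nM [³H]-CCK8s. Non-specific binding was defined with L-365,260 (CCK2) or L-364,718 (CCK1). Bound ligand was separated by GF/C filtration and counted by liquid scintillation. Ki values were derived for each subtype, with KD and Bmax taken from separate saturation isotherms.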

[5] = Clearance in dog administered as methocel suspension; assay type: ADME, organism-based, Canis lupus familiaris; conditions: in vivo
[6] = Clearance in rat administered as methocel suspension; assay type: ADME, organism-based; conditions: in vivo
[7] = (§2) Volume of distribution in rat administered as methocel suspension; assay type: ADME, organism-based; conditions: in vivo
[8] = Oral bioavailability in dog administered as methocel suspension; assay type: ADME, organism-based, Canis lupus familiaris; conditions: in vivo
[9] = Half life in dog administered as methocel suspension; assay type: ADME, organism-based, Canis lupus familiaris; conditions: in vivo
[10] = Volume of distribution in dog administered as methocel suspension; assay type: ADME, organism-based, Canis lupus familiaris; conditions: in vivo
Mus musculus [11] = assay: Anxiolytic activity in po dosed mouse assessed as duration of action of the compound measured after 60 mins post dose by black/white box test; assay type: functional; how it was run: as §1
[12] = (§3) Oral bioavailability in rat administered as methocel suspension; assay type: ADME, organism-based; conditions: in vivo
[13] = Half life in rat administered as methocel suspension; assay type: ADME, organism-based; conditions: in vivo
[14] = Solubility of the compound at pH 2.4; assay type: physicochemical; conditions: buffer
Mus musculus [15] = assay: Anxiolytic activity in mouse up to 300 ug/kg, po measured after 60 mins post dose by black/white box test; assay type: functional, organism-based; how it was run: as §1
Rattus norvegicus [16] = assay: as §2; assay type: ADME, organism-based; conditions: in vivo
Rattus norvegicus [17] = assay: as §3; assay type: ADME, organism-based; conditions: in vivo
[18] = Mus musculus, po, 1 h, read-out: ED50

| SMILES | pKi [1] | ED50 (Mus musculus [2]; [18]) [µg/kg] | Ki [3] [µM] | Ki selectivity ratio (CCK1 Ki / CCK2 Ki) [4] | clearance [5] [mL/min] | clearance [6] [mL/min] | Vd [7] [L/kg] | bioavailability [8] [%] | half-life [9] [h] | Vd [10] [L/kg] | Time (Mus musculus [11]) [h] | bioavailability [12] [%] | half-life [13] [h] | solubility ([14]; read-out: solubility) [µg/mL] | Activity (Mus musculus [15]) | ED50 (Mus musculus [2]) [µg/kg] | solubility [14] [µg/mL] | Vd (Rattus norvegicus [16]) [L/kg] | F (Rattus norvegicus [17]) [%] |
| --- | --- | --- | --- | --- | --- | --- | --- | --- | --- | --- | --- | --- | --- | --- | --- | --- | --- | --- | --- |
| CCN(CC)CCN1C(=O)C(NC(=O)Nc2ccccc2)C(=O)N(CCC(C)C)c2ccccc21 (racemic) | 8.8 | 0.0006 | 4.07 | 2570 | – | – | – | – | – | – | – | – | – | – | – | – | – | – | – |
| CC(C)CCN1C(=O)C(NC(=O)Nc2ccccc2)C(=O)N(CCN2CCOCC2)c2ccccc21 (racemic) | 8.54 | 0.011 | 0.676 | 234 | 14 | 34 | 1.1 | 36 | 0.9 | 1 | 2 | 18 | 0.38 | 450 (≈ 912 µM) | – | – | – | – | – |
| CC(C)CCN1C(=O)C(NC(=O)Nc2ccc(O)cc2)C(=O)N(CCN2CCOCC2)c2ccccc21 (racemic) | 8.13 | – | 8.32 | 1120 | – | – | – | – | – | – | – | – | – | 450 (≈ 883 µM) | inactive | – | – | – | – |
| O=C(Nc1ccccc1)NC1C(=O)N(CCN2CCOCC2)c2ccccc2N(CC23CC4CC(CC(C4)C2)C3)C1=O (racemic) | 9.24 | – | 2.04 | – | 34 | 12 | 1 | 9 | 1.6 | 4.8 | – | 13 | 1.1 | – | – | 0.001 | 230 (≈ 402 µM) | – | – |
| O=C(Nc1ccccc1)NC1C(=O)N(CCN2CCOCC2)c2ccccc2N(CC23CC4CC(CC(C4)C2)C3)C1=O (single isomer, unassigned; (-)) | 9.64 | 0.002 | 2.04 | – | – | – | – | – | – | – | 4 | – | – | 230 (≈ 402 µM) | – | – | – | 1.1 | 10 |
| CC(C)CCN1C(=O)C(NC(=O)Nc2ccccc2)C(=O)N(CCN(C)C)c2ccccc21 (racemic) | 8.36 | 0.041 | 3.31 | 759 | 23 | 37 | 3.1 | 40 | 1.3 | 2.5 | 2 | 20 | 1 | 850 (≈ 1880 µM) | – | – | – | – | – |
| O=C(Nc1ccccc1)NC1C(=O)N(CCN2CCOCC2)c2cc(F)ccc2N(CC23CC4CC(CC(C4)C2)C3)C1=O (single isomer, unassigned; (-)) | 8.52 | 0.08 | 3.09 | – | – | 23 | 2.2 | – | – | – | 4 | 5 | 1.1 | 360 (≈ 610 µM) | – | – | – | – | – |
| O=C(Nc1ccc(F)cc1)NC1C(=O)N(CCN2CCOCC2)c2ccccc2N(CC23CC4CC(CC(C4)C2)C3)C1=O (racemic) | 8.66 | – | 1.41 | – | – | – | – | – | – | – | – | – | – | 20 (≈ 33.9 µM) | – | – | – | – | – |
| CN(C)CCN1C(=O)C(NC(=O)Nc2ccccc2)C(=O)N(CC23CC4CC(CC(C4)C2)C3)c2ccccc21 (racemic) | 9 | 0.004 | 3.24 | 3240 | – | 28 | 2.7 | – | – | – | 4 | 5 | 1.1 | 850 (≈ 1600 µM) | – | – | – | – | – |
| O=C(Nc1ccccc1)N[C@@H]1C(=O)N(CC23CC4CC(CC(C4)C2)C3)c2ccccc2N(c2ccccc2)C1=O | – | 0.05 | – | – | – | – | – | – | – | – | – | – | – | – | – | – | – | – | – |
